# This is a sample that favours compounds with a hit; in the whole collection about 12% have one here.
# Dynein cargo inh: blocks dynein driven cargo transport along microtubules; 3617.4 mouse cells, GR-EGFP nuclear translocation imaging; test concentration mostly 20 µM; stimulated with dexamethasone, 1 µM; hits give low values; z-score, hits read low; 220,000 compounds, 0.47% hits; AID 1381;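 active = plate z-score of nuclear minus cytoplasmic receptor signal below a set negative limit, without overly bright fluorescence or cell loss, cut at about -3.5 in these data, passing the limit was not always enough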;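 note: z-score of nuclear minus cytoplasmic ring GR-EGFP intensity difference per well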
#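 Schedule: 48 h induction, then 1 h compound, then 30 min agonist, 37 °C. Buffer or medium: tetracycline-free induction medium containing charcoal-stripped FBS. Reagent: 1.0 µM final dexamethasone stimulus. Evaluation: nuclear versus cytoplasmic GR-EGFP signal, averaged per well. Signal: high-content fluorescence imaging after fixation.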
# MT stabilizer: microtubule stabilizers in HeLa cells. % tubulin-high responders, % at 10 µM. AID 2205. HeLa tubulin immunostaining HCS, 24 h; share of cells brighter than vehicle mean+2SD. 200,000 compounds, 0.83% hits;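 active = plate Z-score above 3 for both tubulin-high and condensed-nucleus cell shares, with cell loss under 80%, at 10 µM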;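 note: anti alpha tubulin signal scored within the nucleus-defined area of each cell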
# CHOP inh: inhibitors of CHOP induction in ER stress response | CHO-K1 CHOP-promoter luciferase, tunicamycin-induced, 15-18 h | 220,000 compounds, 3.8% hits | inhibition, % at 10 µM;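 active = compounds that reduced the stress-induced luciferase reporter signal by more than about 70% of percent inhibition, limit read from the data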;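 note: 0% = tunicamycin plus vehicle and 100% = wells without tunicamycin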
# b-catenin transl: modulators of beta-catenin nuclear translocation | HeLa beta-catenin nuclear translocation, immunofluorescence imaging | nuclear translocation activity, % at 5 µM | 190,000 compounds, 0.3% hits | AID 1665;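 active = nuclear translocation activity above 50% at 5 µM, with a well cell count of 50 or more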;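 note: per-cell ratio of nuclear to cytoplasmic median beta-catenin stain intensity; plate controls were DMSO negative control for no effect and GSK-3 inhibitor IX positive control for full effect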
#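 Read-out: Nuclear/cytoplasmic beta-catenin signal ratio, % activation | Assay system: Human HeLa cell line | Times: 24 h compound exposure at 37°C, 5% CO2 | Signal: Fluorescence imaging of beta-catenin antibody stain plus DAPI | Dosing: 5 µM primary, 0.02–20 µM confirmation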
# L major viab: Leishmania major promastigote growth inhibition; Leishmania major promastigotes, resazurin fluorescence viability; inhibition, % at 10 µM; 200,000 compounds, 9% hits; AID 1063; in the data active = inhibition above about 50%;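 note: promastigotes grown with compound for 44 hours at 28 °C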
# Autophagy HCS: alters autophagy in cells | 190,000 compounds, 0.98% hits | MEF GFP-LC3 puncta imaging; test concentration mostly 10 µM | calls only at 10 µM (by protocol);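 active = percentage of spot-positive cells more than 3 SD above its plate mean, without a fluorescence outlier flag or 80% toxicity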;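 note: spot-positive cell cutoff set from DMSO-treated cells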
# The depositor's hits bear a star; i = inactive; . = not tested or not shown; + = active, no number.
SMILES,Dynein cargo inh,MT stabilizer,CHOP inh,b-catenin transl,L major viab,Autophagy HCS
CC1=C(C(=O)OCc2ccc3c(c2)OCO3)C(c2ccccc2OCc2ccccc2)NC(=O)N1 (stereo unspecified),-0.25,1,61,-5,99*,i
COc1ccc(CNC(=O)CN(Cc2ccc(Cl)cc2)S(=O)(=O)c2ccccc2)cc1,-1.5,1,36,3,12,i
C=CCc1ccc(OCCOCCOc2cccc3ccc(C)nc23)c(OC)c1,-0.32,2,37,-2,-3,i
N#Cc1ccc(N/N=C/c2ccccc2)c([N+](=O)[O-])c1,-0.42,3,-14,-5,-8,i
CC(C)c1ccc(NC(=O)CSc2ncccc2C(=O)Oc2cccc([N+](=O)[O-])c2)cc1,-0.42,4,44,-1,-4,i
Cc1ccc(C(C(=O)NC2CCCC2)N(Cc2ccco2)C(=O)CCC(=O)Nc2cc(C)on2)cc1 (stereo unspecified),0.033,1,48,0,82*,i
CCOc1ccc(NC(=O)C2CCCN(S(=O)(=O)c3cccc4nsnc34)C2)cc1 (stereo unspecified),-0.073,2,74*,3,-6,i
N#CC(C(=O)c1ccccc1)=C1SCCS1,-0.54,.,-9,-2,.,.
C/C(=C\c1ccccc1)C(=O)N1CCN(c2cccc(C(F)(F)F)c2)CC1,-0.37,2,82*,-1,55*,i
COC(=O)CSc1cc(SCC(=O)OC)c(C#N)c(SCC(=O)OC)c1,-0.37,7,-22,0,64*,i
COc1ccc(C(=O)ON=C2C=C(C)C(=O)C(C)=C2)cc1,1.1,4,-113,4,100*,i
COc1ccc(CCNC(=O)c2cc(C(=O)c3cc(Cl)ccc3O)cn(CCc3ccc(OC)cc3)c2=O)cc1,-0.85,2,7,1,99*,i
FC(F)(F)c1nnc(-c2ccccc2)nc1Oc1ccc(Cl)cc1Cl,-2.8,3,-61,3,-12,i
COc1ccc(/C=C/c2noc(-c3ccccc3O)n2)cc1,-0.83,3,11,0,-4,i
Cc1ccc(SCC(=O)Nc2ccc(-c3nnc(-c4ccco4)o3)cc2)cc1,0.14,1,75*,.,-2,i
Cc1c(CCC(C)C)c(=O)n2c([nH]c3ccccc32)c1C#N,-1,1,96*,-2,99*,i
COc1ccc(C(C(=O)NC2CCCCC2)N(Cc2cccs2)C(=O)Cc2c[nH]c3ccccc23)cc1OC (stereo unspecified),-0.49,3,43,-2,4,i
Cc1cccc(C(=O)N2CCN(Cc3ccc4c(c3)OCO4)CC2)c1,-0.89,2,-3,.,40,i
CCCC(=O)Nc1ccc2nc(SCC(=O)Nc3ccc(N4CCOCC4)c(Cl)c3)sc2c1,-0.26,2,-8,-2,99*,i
COc1ccc(/C=N/NC(=O)CSCc2ccc([N+](=O)[O-])cc2)cc1OC,0.15,2,12,1,41,i
N#C/C=C(/N)N1CCN(c2ccc(Cl)c(Cl)c2)CC1,-0.56,2,80*,1,70*,i
CCOC(=O)N1CCN(c2cc3[nH]c(=S)[nH]c3cc2F)CC1,-0.47,3,16,-1,-5,i
CCOC(=O)C(=NCC1CCCO1)NNc1ccccc1Cl (stereo unspecified),0.18,.,15,0,.,.
CCCCC(c1nnnn1CC1CCCO1)N1CCN(c2nc3ccccc3s2)CC1 (stereo unspecified),0.25,5,-6,1,99*,i
CC1=CC(C)(C)N2C(=O)C3(N=C(N)NC(Nc4ccccc4)=N3)c3cc(C)cc1c32 (stereo unspecified),0.98,3,-6,1,96*,i
SMILES,Dynein cargo inh,MT stabilizer,CHOP inh,b-catenin transl,L major viab,Autophagy HCS
COCCOc1cc(-n2cccc2)c(Cl)cc1Cl,-0.18,2,7,1,10,i
NC(=O)CSc1nc2c(sc3ccccc32)c(=O)n1CCCC(=O)NCC1CCCO1 (stereo unspecified),0.55,.,-4,-4,.,.
Cc1cc(NCCCN2CCOCC2)n2nc(C)c(-c3ccc(F)cc3)c2n1,-0.34,3,36,-3,91*,i
Cc1nnc(-c2ccccc2)c(=O)n1/N=C/c1c(O)ccc2ccccc12,-0.46,1,27,0,98*,i
O=C(Nc1cccc(S(=O)(=O)N2CCOCC2)c1)c1ccco1,-0.79,1,45,1,93*,i
c1ccc2c(C3=NNC(=NC4CCCCC4)SC3)c[nH]c2c1,0.41,2,14,0,93*,i
Cc1ccccc1NC(=S)N(CCCN1CCC(C)CC1)Cc1ccco1,0.49,4,1,-1,13,i
CCOc1ccc(-n2c(C)nc3c(cnn3-c3ccc(Cl)cc3)c2=O)cc1,0.21,4,62,.,-1,i
O=C(CSc1nc2cc(Cl)ccc2s1)NCc1ccc2c(c1)OCO2,1.6,3,-10,.,76*,i
COc1ccc(Sc2ccc(/C=C3\C(=O)NN(c4ccccc4)C3=O)o2)cc1,0.58,5,40,-2,56*,i
Cc1cc(C)nc(NC(=O)c2ccc(C)c([N+](=O)[O-])c2)n1,0.29,4,-12,0,-7,i
COc1cc(NC(=S)NC(=O)CC(C)C)ccc1NC(=O)c1cc2ccccc2o1,0.27,3,58,-2,1,i
Cc1cc(NC(=O)CN2CCN(C/C=C/c3ccccc3)CC2)c([N+](=O)[O-])cc1C,-0.027,4,62,5,85*,i
Cc1ccc(C(=O)N/N=C\c2cc3c(cc2Br)OCO3)s1,0.37,3,93*,-2,-3,i
O=C(Nc1cccc(Cl)c1)Nc1nnc(-c2ccncc2)s1,0.5,2,92*,-1,65*,i
Cc1oc2c(c1C(=O)O)C(=O)c1ccccc1C2=O,0.078,3,-25,1,100*,i
Cc1cc(C(=O)NCCN2CCN(c3cccc(Cl)c3)CC2)n(-c2ccccc2)n1,0.1,14,.,59*,11,i
CCOC(=O)C(NC(=O)Nc1ccccc1)(OCC)C(F)(F)F (stereo unspecified),0.22,3,-1,.,-7,i
Cc1ccc(S(=O)(=O)CCSc2n[nH]c(=O)n2-c2ccc3c(c2)OCCO3)cc1,0.19,.,-4,0,.,.
O=C(CSc1nncs1)Nc1cc(-c2ccccc2)nn1-c1ccccc1,-1.1,2,45,-5,51*,i
Cn1nc(-c2ccc(Cl)cc2)c2cc(C(=O)N3CCN(C(=O)c4ccco4)CC3)sc21,-0.25,3,33,.,19,i
O=c1c2c(nc3n1CCCCC3)-c1ccccc1CC21CCCCC1,2.1,2,-7,-2,3,i
CCC1=C(OC(=O)N(CC)CC)N2C(=O)OC(=NCCc3c[nH]c4ccccc34)[C@]2(C)[C@H]2C1=CC[C@H]1C(=O)N(C)C(=O)[C@H]12,0.057,.,4,1,.,.
Nc1nonc1C(=O)NCCN=Cc1ccccc1O,-0.86,3,28,-2,-1,i

# Screens from PubChem BioAssay.
